How the values were obtained:
[1] = biological target: T1, Potassium voltage-gated channel subfamily A member 5 (Homo sapiens, UniProt P22460); experiment: Inhibition of recombinant human Kv1.5 expressed in mouse L929 cells by patch clamp assay; assay type: cell-based
Procedure, shortened: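 Whole-cell patch clamp of IKur current in mouse L-929 cells transfected with human KV1.5 and stably expressing the channel.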

[2] = Ratio of drug level in Sprague-Dawley rat brain to plasma at 3 mg/kg, iv administered as 10 mins infusion by LC-MS/MS analysis; assay type: ADME, organism-based; details: brain and plasma, read-out: BPR
[3] = biological target: T2, Voltage-gated inwardly rectifying potassium channel KCNH2 (Homo sapiens, UniProt Q12809); experiment: Inhibition of human ERG expressed in HEK293 cells by patch clamp method; assay type: cell-based
[4] = Protein binding in human plasma; assay type: ADME, cell-free; details: read-out: PPB
[5] = Protein binding in rat plasma; assay type: ADME, cell-free; details: read-out: PPB
[6] = biological target: T1, Potassium voltage-gated channel subfamily A member 5; details: at 0.3 µM
[7] = biological target: T2, Voltage-gated inwardly rectifying potassium channel KCNH2; experiment: Inhibition of human ERG expressed in HEK293 cells by flux assay
[8] = Stability in human liver microsomes assessed as compound remaining in presence of NADPH after 10 mins; assay type: ADME, microsome; details: read-out: Stability
[9] = Solubility of the compound in ethanol/propylene glycol/PEG-400; assay type: physicochemical
[10] = biological target: T3, hERG (KCNH2) (Homo sapiens, UniProt Q12809); experiment: Inhibition of human ERG expressed in HEK293 cells at 1 uM by patch clamp method relative to control; assay type: cell-based; details: HEK293 cells expressing human ERG
[11] = biological target: T3, hERG (KCNH2); experiment: Inhibition of human ERG expressed in HEK293 cells at 10 uM by patch clamp method relative to control; assay type: cell-based; details: HEK293 cells expressing human ERG
[12] = Solubility of the compound in pH 1 to 8 solution using crystalline form; assay type: physicochemical
[13] = Prodrug conversion in monkey famotidine model assessed as 5-[5-phenyl-4-(pyridin-2-ylmethylamino)-quinazolin-2-yl]pyridine-3-sulfonamide formation in intestinal brush border; assay type: ADME, Macaca mulatta; details: rhesus monkey, in vivo
[14] = system: Plasma; experiment: Drug uptake in monkey famotidine model plasma; assay type: ADME, cell-free, Macaca mulatta; details: rhesus monkey

T2 sequence (Q12809 whole entry): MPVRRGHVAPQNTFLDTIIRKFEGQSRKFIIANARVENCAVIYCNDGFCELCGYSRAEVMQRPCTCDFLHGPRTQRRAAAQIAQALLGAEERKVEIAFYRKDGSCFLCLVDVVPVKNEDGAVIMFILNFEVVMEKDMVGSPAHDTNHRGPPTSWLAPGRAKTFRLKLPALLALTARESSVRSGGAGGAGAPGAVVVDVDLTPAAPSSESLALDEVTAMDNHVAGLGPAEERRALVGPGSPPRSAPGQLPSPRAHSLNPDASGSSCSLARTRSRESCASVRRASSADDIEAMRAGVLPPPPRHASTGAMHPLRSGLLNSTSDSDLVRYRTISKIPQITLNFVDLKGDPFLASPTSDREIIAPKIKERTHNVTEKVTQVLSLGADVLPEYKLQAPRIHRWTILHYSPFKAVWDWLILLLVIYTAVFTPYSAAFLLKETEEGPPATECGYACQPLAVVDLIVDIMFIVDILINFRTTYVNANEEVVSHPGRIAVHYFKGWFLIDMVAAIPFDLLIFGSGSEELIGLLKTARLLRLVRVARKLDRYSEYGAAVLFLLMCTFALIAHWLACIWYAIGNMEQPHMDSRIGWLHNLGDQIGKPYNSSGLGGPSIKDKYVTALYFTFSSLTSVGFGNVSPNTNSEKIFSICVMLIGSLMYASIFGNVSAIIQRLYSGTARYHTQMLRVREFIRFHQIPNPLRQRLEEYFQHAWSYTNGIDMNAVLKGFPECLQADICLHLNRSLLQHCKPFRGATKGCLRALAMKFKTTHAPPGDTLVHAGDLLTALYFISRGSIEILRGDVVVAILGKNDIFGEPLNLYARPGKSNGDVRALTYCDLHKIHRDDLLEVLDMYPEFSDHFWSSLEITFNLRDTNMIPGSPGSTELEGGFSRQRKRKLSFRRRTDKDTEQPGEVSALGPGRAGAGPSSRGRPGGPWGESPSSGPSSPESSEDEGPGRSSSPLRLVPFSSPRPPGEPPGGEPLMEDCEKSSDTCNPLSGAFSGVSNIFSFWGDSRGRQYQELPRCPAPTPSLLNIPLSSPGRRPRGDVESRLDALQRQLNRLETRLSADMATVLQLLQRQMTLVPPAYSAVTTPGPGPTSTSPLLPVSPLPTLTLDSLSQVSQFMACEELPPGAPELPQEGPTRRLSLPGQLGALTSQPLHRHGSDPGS
T1 sequence (P22460 whole entry): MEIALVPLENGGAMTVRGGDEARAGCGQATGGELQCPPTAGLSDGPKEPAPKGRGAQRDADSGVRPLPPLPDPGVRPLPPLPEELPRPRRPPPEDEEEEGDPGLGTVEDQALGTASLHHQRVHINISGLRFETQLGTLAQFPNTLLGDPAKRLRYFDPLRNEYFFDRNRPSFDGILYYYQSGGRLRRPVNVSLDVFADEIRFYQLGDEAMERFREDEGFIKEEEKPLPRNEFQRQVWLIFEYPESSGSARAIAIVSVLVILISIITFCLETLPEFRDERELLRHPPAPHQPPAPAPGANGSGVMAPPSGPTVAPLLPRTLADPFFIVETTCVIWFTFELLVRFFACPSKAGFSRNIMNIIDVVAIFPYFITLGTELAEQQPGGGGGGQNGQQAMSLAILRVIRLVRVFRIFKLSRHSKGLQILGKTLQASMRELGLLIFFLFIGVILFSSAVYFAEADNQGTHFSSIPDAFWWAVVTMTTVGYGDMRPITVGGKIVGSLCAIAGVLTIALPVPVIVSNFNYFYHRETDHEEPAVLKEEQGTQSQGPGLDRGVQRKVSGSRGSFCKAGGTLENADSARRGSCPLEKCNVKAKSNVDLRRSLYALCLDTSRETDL
T3 sequence (Q12809 whole entry): as the sequence (Q12809 whole entry) above

| SMILES | Kp at 10 min [2] | fraction unbound [4] | fraction unbound [5] | inhibition [6] [%] | also measured |
| --- | --- | --- | --- | --- | --- |
| O=S(=O)(c1cccc(Nc2nc(Cl)nc3cccc(-c4ccccc4)c23)c1)N1CCOCC1 | 3 | – | – | – | IC50 [1]: 210 nM |
| NS(=O)(=O)c1ccc(-c2nc(NCc3ccccn3)c3c(-c4ccccc4)cccc3n2)cn1 | 0.4 | < 0.005 | < 0.005 | 92 | – |
| CN(C)c1ccc(-c2cccc3nc(-c4cncnc4)nc(NCc4ccccn4)c23)cc1 | – | – | – | – | IC50 [1]: 330 nM; IC50 [7]: > 80000 nM; remaining at 10 min [8]: < 3% |
| O=c1ccc(-c2nc(NCc3ccccn3)c3c(-c4ccccc4)cccc3n2)c[nH]1 | 1 | – | – | – | IC50 [3]: 500 nM |
| NS(=O)(=O)Nc1cncc(-c2nc(NCc3ccccn3)c3c(-c4ccccc4)cccc3n2)c1 | 0.04 | < 0.005 | < 0.005 | 99 | IC50 [3]: 800 nM; solubility [9]: Insoluble |
| CS(=O)(=O)Nc1cncc(-c2nc(NCc3ccccn3)c3c(-c4ccccc4)cccc3n2)c1 | 0.07 | < 0.005 | < 0.005 | 87 | inhibition at 10 µM [11]: 94% |
| O=P(O)(O)NS(=O)(=O)c1cncc(-c2nc(NCc3ccccn3)c3c(-c4ccccc4)cccc3n2)c1 | – | – | – | – | solubility [12]: Soluble; Drug metabolism [13]: Metabolite_Detected; Drug uptake [14]: Not Active |
| COc1ncc(-c2nc(NCc3ccccn3)c3c(-c4ccccc4)cccc3n2)cn1 | 2.5 | – | – | – | – |
| NS(=O)(=O)c1ccc(CCNc2nc(Cl)nc3cccc(-c4ccccc4)c23)cc1 | 0.6 | – | – | 73 | remaining at 10 min [8]: 68% |
| Nc1ncc(-c2nc(NCc3ccccn3)c3c(-c4ccccc4)cccc3n2)cn1 | 3 | < 0.005 | < 0.005 | 95 | IC50 [3]: 80000 nM |
| O=S(=O)(c1cccc(Nc2nc(-c3cncnc3)nc3cccc(-c4ccccc4)c23)c1)N1CCOCC1 | 2.4 | < 0.005 | < 0.005 | – | IC50 [1]: 80 nM |
| CC(=O)Nc1cncc(-c2nc(NCc3ccccn3)c3c(-c4ccccc4)cccc3n2)c1 | 0.08 | < 0.005 | < 0.005 | – | IC50 [1]: 100 nM; IC50 [3]: 2000 nM |
| NC(=O)Nc1ccc(-c2nc(NCc3ccccn3)c3c(-c4ccccc4)cccc3n2)cn1 | 1 | < 0.005 | < 0.005 | 79 | – |
| NS(=O)(=O)c1cccc(-c2nc(NCc3ccccn3)c3c(-c4ccccc4)cccc3n2)n1 | – | – | – | 87 | – |
| N#Cc1ncc(-c2nc(NCc3ccccn3)c3c(-c4ccccc4)cccc3n2)cn1 | 3 | – | – | 64 | – |
| NS(=O)(=O)c1ccncc1-c1nc(NCc2ccccn2)c2c(-c3ccccc3)cccc2n1 | – | – | – | 48 | – |
| NS(=O)(=O)c1ccc(CCNc2nc(-c3cncnc3)nc3cccc(-c4ccccc4)c23)cc1 | – | – | – | 15 | IC50 [7]: 5600 nM |

Further lines, with some results ahead:

| Kp at 10 min [2] | fraction unbound [4] | fraction unbound [5] | inhibition [6] [%] | SMILES | also measured |
| --- | --- | --- | --- | --- | --- |
| 3 | < 0.01 | < 0.01 | – | NC(=O)c1ccc(-c2nc(NCc3ccccn3)c3c(-c4ccccc4)cccc3n2)cn1 | IC50 [1]: 100 nM; IC50 [3]: 4600 nM |
| 0.2 | < 0.01 | < 0.01 | – | NC(=O)c1ccc(-c2cccc3nc(-c4cncnc4)nc(NCc4ccccn4)c23)cc1 | IC50 [3]: 1300 nM |
| 0.3 | < 0.005 | < 0.005 | 89 | NC(=O)c1cncc(-c2nc(NCc3ccccn3)c3c(-c4ccccc4)cccc3n2)c1 | inhibition at 1 µM [10]: 26% |
| 0.3 | < 0.005 | < 0.005 | 2 | O=C(NCC(F)(F)F)c1ccc(-c2cccc3nc(-c4cncnc4)nc(NCc4ccccn4)c23)cc1 | IC50 [3]: 4900 nM |
| 2.8 | – | – | – | c1ccc(-c2cccc3nc(-c4cncnc4)nc(NCc4ccccn4)c23)cc1 | – |
| 0.3 | – | – | 50 | c1ccc(CNc2nc(-c3cncnc3)nc3cccc(-c4cccc(N5CCOCC5)c4)c23)nc1 | – |
| 2 | < 0.005 | < 0.005 | 80 | CC(=O)Nc1ccc(-c2nc(NCc3ccccn3)c3c(-c4ccccc4)cccc3n2)cn1 | – |
| 0.04 | < 0.005 | < 0.005 | 91 | NC(=O)Nc1cncc(-c2nc(NCc3ccccn3)c3c(-c4ccccc4)cccc3n2)c1 | solubility [9]: Insoluble |

— ChEMBL document CHEMBL4014310, “Selective IKur Inhibitors for the Potential Treatment of Atrial Fibrillation: Optimization of the Phenyl Quinazoline Series Leading to Clinical Candidate 5-[5-Phenyl-4-(pyridin-2-ylmethylamino)quinazolin-2-yl]pyridine-3-sulfonamide” (J Med Chem, 2017)
